These results are taken from ChEMBL document CHEMBL1144296, “3,4-Dihydro-2H-benzoxazinones are 5-HT(1A) receptor antagonists with potent 5-HT reuptake inhibitory activity” (Bioorg Med Chem Lett, 2005).

Assay [1] addresses T1, 5-hydroxytryptamine receptor 1A (Homo sapiens, UniProt P08908).
T1 sequence (P08908 whole entry): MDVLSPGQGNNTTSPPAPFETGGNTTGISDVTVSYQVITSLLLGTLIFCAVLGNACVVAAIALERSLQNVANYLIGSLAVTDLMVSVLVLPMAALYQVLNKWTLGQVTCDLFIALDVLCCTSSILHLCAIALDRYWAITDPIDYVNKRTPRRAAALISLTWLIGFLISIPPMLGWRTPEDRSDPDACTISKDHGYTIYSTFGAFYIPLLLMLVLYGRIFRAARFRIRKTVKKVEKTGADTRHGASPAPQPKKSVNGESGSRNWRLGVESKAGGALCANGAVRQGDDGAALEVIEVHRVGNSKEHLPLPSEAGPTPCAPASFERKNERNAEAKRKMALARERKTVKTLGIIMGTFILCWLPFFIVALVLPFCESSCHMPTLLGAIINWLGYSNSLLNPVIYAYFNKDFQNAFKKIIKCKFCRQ
As to the kind of experiment: Mean negative logarithim of binding affinity was measured for the human 5-hydroxytryptamine 1A receptor; n>/=3.

Assay [2] has as its target Sodium-dependent serotonin transporter (Rattus norvegicus, UniProt P31652). The assay can be described thus: Mean negative logarithim of binding affinity was measured for the rat serotonin transporter; n>/=3.
Assay [3] has as its target T2, 5-hydroxytryptamine receptor 1A (Homo sapiens) (UniProt P08908).
T2 sequence (whole entry): T1 sequence (P08908 whole entry)
The assay can be described thus: Mean intrinsic activity was measured for the human 5-hydroxytryptamine 1A receptor; n=3. Summed up:
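[35S]-GTPγS binding in HEK293 cells expressing the human 5-HT1A receptor. Intrinsic activity is the mean of three experiments, each within 0.1 of the mean.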

Assay [4] concerns the target Beta-2 adrenergic receptor (Homo sapiens, UniProt P07550). As to the kind of experiment: Binding affinity for human beta-2 adrenergic receptor by displacing [125I]iodocyanopindolol expressed in hamster CHO cells. The assay is classed as cell-based.

Molecules are shown by their SMILES.

What is called Ki is a dissociation constant, usually derived from enzyme kinetics or from competition with a known ligand.

Sequence of Sodium-dependent serotonin transporter (P31652 whole entry): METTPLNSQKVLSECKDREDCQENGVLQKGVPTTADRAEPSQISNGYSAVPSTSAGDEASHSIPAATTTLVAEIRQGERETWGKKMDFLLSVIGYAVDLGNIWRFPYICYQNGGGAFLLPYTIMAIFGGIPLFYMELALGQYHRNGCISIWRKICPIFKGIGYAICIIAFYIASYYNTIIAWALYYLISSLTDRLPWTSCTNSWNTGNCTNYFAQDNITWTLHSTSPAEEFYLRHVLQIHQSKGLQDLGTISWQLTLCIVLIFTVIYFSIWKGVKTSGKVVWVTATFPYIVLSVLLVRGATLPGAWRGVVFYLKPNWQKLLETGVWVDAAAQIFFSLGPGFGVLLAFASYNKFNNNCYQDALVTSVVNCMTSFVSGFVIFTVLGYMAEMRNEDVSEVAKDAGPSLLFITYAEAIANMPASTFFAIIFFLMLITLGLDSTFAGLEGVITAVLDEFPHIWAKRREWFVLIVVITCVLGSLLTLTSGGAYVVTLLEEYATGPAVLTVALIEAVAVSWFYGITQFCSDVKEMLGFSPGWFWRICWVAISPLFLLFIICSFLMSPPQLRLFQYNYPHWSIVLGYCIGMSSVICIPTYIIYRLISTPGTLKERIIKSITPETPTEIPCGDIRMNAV
Sequence of Beta-2 adrenergic receptor (P07550 whole entry): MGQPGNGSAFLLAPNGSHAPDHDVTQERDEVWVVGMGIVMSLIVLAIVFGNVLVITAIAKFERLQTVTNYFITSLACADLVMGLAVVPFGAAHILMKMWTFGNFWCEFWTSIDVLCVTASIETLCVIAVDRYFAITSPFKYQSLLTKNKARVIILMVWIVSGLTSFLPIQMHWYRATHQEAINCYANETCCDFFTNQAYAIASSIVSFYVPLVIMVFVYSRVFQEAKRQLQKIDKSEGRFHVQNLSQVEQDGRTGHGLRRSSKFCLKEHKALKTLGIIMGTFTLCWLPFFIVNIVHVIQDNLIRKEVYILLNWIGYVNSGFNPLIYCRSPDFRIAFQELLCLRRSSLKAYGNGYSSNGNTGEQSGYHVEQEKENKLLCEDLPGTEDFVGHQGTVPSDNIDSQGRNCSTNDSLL

In the case of `O=C1COc2ccc(OC3CCN(CCOc4cccc5[nH]ccc45)CC3)cc2N1`, the inhibitory constant (Ki) is 0.00398 µM in assay [1] and 0.00501 µM in assay [2]. In assay [3], this compound displayed an IA of 0.2.

As to `O=C1COc2ccc(OC3CCN(CCOc4cccc5cccnc45)CC3)cc2N1`, the Ki is 0.00631 µM in assay [1] and 0.0398 µM in assay [2]. This compound registered an IA in assay [3] of 0.5.

For the compound `O=C1COc2ccc(OCC3CCN(CCOc4cccc5ncccc45)C3)cc2N1` (stereo not given), the values for the Ki in assay [1] and in assay [2] were 0.00126 µM and 0.0501 µM, respectively. In assay [3], this compound returned an IA of 0.3.

`CC(COc1ccc2c(c1)NC(=O)CO2)NCC(O)COc1cccc2[nH]ccc12` (stereo in doubt; 1d) [listing 1 of 2 here] had a Ki in assay [2] of 0.316 µM.

Regarding `O=C1COc2ccc(OCC3CCCN(CCOc4cccc5ncccc45)C3)cc2N1` (stereo not given), the results for the inhibition constant (Ki) in assay [1] and in assay [2] were 0.00158 µM and 0.0794 µM, respectively. In assay [3], this compound came in with an IA of 0.3.

In the case of `CC(COc1ccc2c(c1)NC(=O)CO2)NCC(O)COc1cccc2[nH]ccc12` (stereo in doubt; 1b), the IA in assay [3] amounted to 0.3.

The compound `Cc1ccc2c(OCCN3CCC(Cc4ccc5c(c4)NC(=O)CO5)CC3)cccc2n1` registered an IA in assay [3] of 0.2.

In turn, `CC(COc1ccc2c(c1)NC(=O)CO2)NCC(O)COc1cccc2[nH]ccc12` (stereo in doubt; 1c) [listing 1 of 2 here] had an IA in assay [3] of 0.3.

For the compound `O=C1COc2ccc(OC3CCN(CCOc4cccc5ccccc45)CC3)cc2N1`, the Ki in assay [1] is 0.00251 µM; in assay [2] it was 0.1 µM. In assay [3], this compound gave an IA of 0.4.

In the case of `O=C1COc2ccc(CN3CCN(CCOc4cccc5ncccc45)CC3)cc2N1`, the results for the inhibitory constant (Ki) in assay [1] and in assay [2] were 0.01 µM and 0.0316 µM, respectively. Moreover, the IA in assay [3] was found to be 0.2.

Turning to `O=C1COc2ccc(OC3CCN(CCOc4nccc5ccccc45)CC3)cc2N1`, the Ki was 0.00794 µM in assay [1] and 0.0501 µM in assay [2]. Besides, the IA in assay [3] was 0.8.

The compound `O=C1COc2ccc(OC3CCN(CCOc4ccnc5ccccc45)CC3)cc2N1` showed a Ki in assay [1] of 0.1 µM.

As for `N#Cc1cc2c(OCCN3CCC(Oc4ccc5c(c4)NC(=O)CO5)CC3)cccc2[nH]1`, the Ki in assay [1] is 0.00158 µM; in assay [2], 0.00794 µM. In assay [3], this compound gave an IA of 0.3.

In the case of `CC(COc1ccc2c(c1)NC(=O)CO2)NCC(O)COc1cccc2[nH]ccc12` (stereo in doubt; 1) [listing 1 of 2 here], the inhibition constant (Ki) in assay [2] was 0.0501 µM.

With `O=C1COc2ccc(OC3CCN(CCOc4cccc5ncccc45)CC3)cc2N1`, the inhibitory constant (Ki) was 0.0126 µM in assay [1] and 0.0316 µM in assay [2]. For the same compound, the IA in assay [3] turned out to be 0.1.

Consider `CC(COc1ccc2c(c1)NC(=O)CO2)NCC(O)COc1cccc2[nH]ccc12` (stereo in doubt; 1) [listing 2 of 2 here], for which the IA in assay [3] came to 0.3.

With `O=C1COc2ccc(OCCNCCCOc3cccc4[nH]ccc34)cc2N1`, the values for the inhibition constant (Ki) in assay [1], in assay [4] and in assay [2] were 0.00158 µM, 1 µM and 0.0794 µM, respectively. This compound yielded an IA in assay [3] of 0.6.

In assay [3], `CC(COc1ccc2c(c1)NC(=O)CO2)NCC(O)COc1cccc2[nH]ccc12` (stereo in doubt; 1d) [listing 2 of 2 here] came in with an IA of 0.2.

As for `CC(COc1ccc2c(c1)NC(=O)CO2)NCC(O)COc1cccc2[nH]ccc12` (stereo in doubt; 1a) [listing 1 of 2 here], the affinity in assay [2] corresponds to a Ki of 0.126 µM.

For `CC(COc1ccc2c(c1)NC(=O)CO2)NCC(O)COc1cccc2[nH]ccc12` (stereo in doubt; 1c) [listing 2 of 2 here], the inhibitory constant (Ki) in assay [2] is 0.1 µM.

For `O=C1COc2ccc(CC3CCN(CCOc4cccc5ncccc45)CC3)cc2N1`, the Ki in assay [1] is 0.00126 µM; in assay [2], 0.00631 µM. This compound came in with an IA in assay [3] of 0.2.

Turning to `CC(COc1ccc2c(c1)NC(=O)CO2)NCC(O)COc1cccc2[nH]ccc12` (stereo in doubt; 1a) [listing 2 of 2 here], the IA in assay [3] was found to be 0.4.
